# Active and inactive are the calls of the source. The calls are words filed in the database; no cut-off is given here.
# What was measured:
# NCI/ADR-RES [1] = assay: Selectivity index, ratio of GI50 for human MCF7 cells to GI50 for human MCF7/ADR cells; assay type: functional
# [2] = Antiproliferative activity against human MCF7/ADR cells after 96 hrs by MTT assay; assay type: functional; conditions: NCI/ADR-RES
# Outline: (§1)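 MTT: cells seeded at 1.5-4.0 × 10^4 cells/mL and incubated overnight at 37 C, then exposed to 5-9 concentrations (DMSO stocks diluted in growth medium; final DMSO ≤0.5%) for 96 h. MTT added at 0.5 mg/mL for a further 4 h at 37 C and the formazan dissolved. Inhibition calculated relative to control; GI50 estimated by curve fitting; 3-5 repeats, mean ± SD.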
# MCF7 [3] = assay: Antiproliferative activity against human MCF7 cells after 96 hrs by MTT assay; assay type: functional; conditions: MCF7, 96 h; outline: as §1
# MCF7 [4] = assay: Cell cycle arrest in human MCF7 cells assessed as accumulation at G1 phase after 24 and 48 hrs by propidium iodide staining based flow cytometry; assay type: functional
# Outline: (§2)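 Cells treated for 24 h or 48 h, then trypsinized, fixed in ice-cold 70% ethanol and stained with propidium iodide for flow cytometry. Percentages of cells in G1 and sub-G1 are compared with untreated cells.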
# NCI/ADR-RES [5] = assay: Effect on cleaved PARP level in human MCF7/ADR cells at 0.1 uM after 24 and 48 hrs by western blot analysis; assay type: functional, cell-based
# Outline: (§3)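 Lysates from treated cells were immunoblotted. Membranes were blocked in 5% nonfat milk, incubated overnight at 4 C with antibodies to PARP, p27, cyclin D1 or cyclin B1, and detected by enhanced chemiluminescence.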
# [6] = Cell cycle arrest in human MCF7/ADR cells assessed as accumulation at G1 phase at 0.05 uM after 24 hrs by propidium iodide staining based flow cytometry (reference value: 54.6 %); assay type: functional; conditions: NCI/ADR-RES; outline: as §2
# MCF7 [7] = assay: Downregulation of cyclin D1 expression in human MCF7 cells at 0.5 uM after 24 and 48 hrs by western blot analysis; assay type: functional, cell-based; outline: as §3
# [8] = Permeability across basolateral to apical side in MDCK cells after 90 mins by LC-MS/MS analysis; assay type: ADME, cell-based, Canis lupus familiaris; conditions: dog
# Outline: (§4)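 Wild-type MDCK cells on Transwell filters. Transport was run in HBSS pH 7.4 at 37 °C in A-B and B-A directions, and plates were separated after 90 min incubation. Efflux ratio is Papp(B-A)/Papp(A-B). Papp is reported as "<" when receiver concentrations were below the quantitation limit.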
# MCF7 [9] = assay: Effect on cleaved PARP level in human MCF7 cells at 0.5 uM after 24 and 48 hrs by western blot analysis; assay type: functional, cell-based; outline: as §3
# [10] = Cell cycle arrest in human MCF7/ADR cells assessed as accumulation at G1 phase at 0.05 uM after 48 hrs by propidium iodide staining based flow cytometry (reference value: 56.9 %); assay type: functional; conditions: NCI/ADR-RES; outline: as §2
# MCF7 [11] = assay: Upregulation of p27 expression in human MCF7 Cells at 0.5 uM after 24 and 48 hrs by western blot analysis; assay type: functional, cell-based; outline: as §3
# MCF7 [12] = assay: Downregulation of cyclin B1 expression in human MCF7 cells at 0.5 uM after 24 and 48 hrs by western blot analysis; assay type: functional, cell-based; outline: as §3
# [13] = Cell cycle arrest in human MCF7/ADR cells assessed as accumulation at sub-G1 phase at 0.05 uM after 48 hrs by propidium iodide staining based flow cytometry (reference value: […]); assay type: functional; conditions: NCI/ADR-RES
# [14] = Downregulation of cyclin D1 expression in human MCF7/ADR cells at 0.1 uM after 48 hrs by western blot analysis; assay type: functional, cell-based; conditions: NCI/ADR-RES; outline: as §3
# [15] = Permeability across apical to basolateral side in MDCK cells after 90 mins by LC-MS/MS analysis; assay type: ADME, cell-based, Canis lupus familiaris; conditions: dog; outline: as §4
# MCF7 [16] = assay: Cell cycle arrest in human MCF7 cells assessed as accumulation at G1 phase at 0.25 uM after 24 hrs by propidium iodide staining based flow cytometry (reference value: 62.5 %); assay type: functional; outline: as §2
# MCF7 [17] = assay: Cell cycle arrest in human MCF7 cells assessed as accumulation at G1 phase at 0.5 uM after 48 hrs by propidium iodide staining based flow cytometry (reference value: 62.8 %); assay type: functional; outline: as §2
# [18] = Downregulation of cyclin B1 expression in human MCF7/ADR cells at 0.1 uM after 48 hrs by western blot analysis; assay type: functional, cell-based; conditions: NCI/ADR-RES; outline: as §3
# MCF7 [19] = assay: Cell cycle arrest in human MCF7 cells assessed as accumulation at G1 phase at 0.25 uM after 48 hrs by propidium iodide staining based flow cytometry (reference value: 62.8%); assay type: functional; outline: as §2
# [20] = Cell cycle arrest in human MCF7/ADR cells assessed as accumulation at G1 phase at 0.25 uM after 48 hrs by propidium iodide staining based flow cytometry (reference value: 56.9 %); assay type: functional; conditions: NCI/ADR-RES; outline: as §2
# MDR1 (ABCB1) [21] = target: T1, MDR1 (ABCB1) (Homo sapiens, UniProt P08183); assay: Activity at MDR1 (unknown origin) expressed in MDCK cells assessed as permeability across basolateral to apical after 90 mins by LC-MS/MS analysis; assay type: ADME, cell-based
# T1 sequence (P08183 whole entry): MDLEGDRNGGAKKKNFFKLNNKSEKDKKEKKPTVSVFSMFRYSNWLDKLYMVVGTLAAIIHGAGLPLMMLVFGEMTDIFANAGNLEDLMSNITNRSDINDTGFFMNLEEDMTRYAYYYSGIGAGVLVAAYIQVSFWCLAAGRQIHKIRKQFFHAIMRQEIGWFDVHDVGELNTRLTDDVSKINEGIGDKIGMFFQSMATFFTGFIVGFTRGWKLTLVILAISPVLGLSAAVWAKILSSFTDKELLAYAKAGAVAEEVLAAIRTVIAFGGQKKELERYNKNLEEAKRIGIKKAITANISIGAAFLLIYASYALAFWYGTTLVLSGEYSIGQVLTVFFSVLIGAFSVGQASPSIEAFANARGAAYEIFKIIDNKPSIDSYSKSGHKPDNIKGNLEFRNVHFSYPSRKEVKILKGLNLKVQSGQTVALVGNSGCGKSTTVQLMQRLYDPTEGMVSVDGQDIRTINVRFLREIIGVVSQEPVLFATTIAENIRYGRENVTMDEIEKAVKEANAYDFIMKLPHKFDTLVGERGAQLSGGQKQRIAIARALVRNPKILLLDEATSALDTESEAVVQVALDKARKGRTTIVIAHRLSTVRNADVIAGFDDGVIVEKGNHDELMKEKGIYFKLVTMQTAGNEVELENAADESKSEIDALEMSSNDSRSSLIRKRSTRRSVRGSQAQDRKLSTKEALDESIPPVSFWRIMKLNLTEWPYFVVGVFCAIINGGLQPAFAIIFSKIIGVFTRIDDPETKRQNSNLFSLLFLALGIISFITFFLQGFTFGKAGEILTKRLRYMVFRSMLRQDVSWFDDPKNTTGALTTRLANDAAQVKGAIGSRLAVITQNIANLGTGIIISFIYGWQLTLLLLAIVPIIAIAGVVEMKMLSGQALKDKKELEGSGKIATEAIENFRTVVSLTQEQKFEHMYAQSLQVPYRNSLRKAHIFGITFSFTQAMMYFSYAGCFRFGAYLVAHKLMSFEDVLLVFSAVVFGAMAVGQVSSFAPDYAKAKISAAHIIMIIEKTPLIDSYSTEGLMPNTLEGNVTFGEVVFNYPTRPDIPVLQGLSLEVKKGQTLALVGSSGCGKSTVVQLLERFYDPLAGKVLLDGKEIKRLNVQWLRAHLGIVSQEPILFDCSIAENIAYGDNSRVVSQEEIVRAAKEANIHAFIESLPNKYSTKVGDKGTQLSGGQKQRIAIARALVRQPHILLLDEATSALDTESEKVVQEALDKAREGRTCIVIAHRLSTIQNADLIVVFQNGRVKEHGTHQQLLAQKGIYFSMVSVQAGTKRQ
# NCI/ADR-RES [22] = assay: Effect on p27 expression in human MCF7/ADR cells at 0.1 uM after 48 hrs by western blot analysis; assay type: functional, cell-based; outline: as §3
# MDR1 (ABCB1) [23] = target: T1, MDR1 (ABCB1); assay: Activity at MDR1 (unknown origin) expressed in MDCK cells assessed as permeability across apical to basolateral after 90 mins by LC-MS/MS analysis; assay type: ADME, cell-based
# [24] = Cell cycle arrest in human MCF7/ADR cells assessed as accumulation at sub-G1 phase at 0.25 uM after 48 hrs by propidium iodide staining based flow cytometry (reference value: […]); assay type: functional; conditions: NCI/ADR-RES
# [25] = Cell cycle arrest in human MCF7/ADR cells assessed as accumulation at G1 phase at 0.25 uM after 24 hrs by propidium iodide staining based flow cytometry (reference value: 54.6 %); assay type: functional; conditions: NCI/ADR-RES; outline: as §2
# MCF7 [26] = assay: Cell cycle arrest in human MCF7 cells assessed as accumulation at G1 phase at 0.5 uM after 24 hrs by propidium iodide staining based flow cytometry (reference value: 62.5 %); assay type: functional; outline: as §2
# [27] = Efflux ratio of permeability across basolateral to apical side over apical to basolateral side in MDCK cells; assay type: ADME, cell-based, Canis lupus familiaris; conditions: dog; outline: as §4
# MDR1 (ABCB1) [28] = target: T1, MDR1 (ABCB1); assay: Activity at MDR1 (unknown origin) expressed in MDCK cells assessed as efflux ratio of permeability across basolateral to apical side over apical to basolateral side; assay type: ADME, cell-based
structure (smiles),measurement,setting,value
C[C@H]1[C@@H](Oc2ccc(CC(=O)N3CCN(c4ccc(F)cc4)CC3)cc2)O[C@@H]2O[C@@]3(C)CC[C@H]4[C@H](C)CC[C@@H]1[C@@]24OO3,RatioGI50,NCI/ADR-RES [1],7.11
same,GI50,[2],44 nM
same,GI50,MCF7 [3],290 nM
COc1ccccc1N1CCN(C(=O)Cc2ccc(O[C@H]3O[C@@H]4O[C@@]5(C)CC[C@H]6[C@H](C)CC[C@@H]([C@H]3C)[C@@]46OO5)cc2)CC1,RatioGI50,NCI/ADR-RES [1],10.93
same,GI50,[2],43 nM
same,GI50,MCF7 [3],470 nM
C[C@H]1[C@@H](Oc2ccc(CC(=O)N3CCN(c4ccccn4)CC3)cc2)O[C@@H]2O[C@@]3(C)CC[C@H]4[C@H](C)CC[C@@H]1[C@@]24OO3,RatioGI50,NCI/ADR-RES [1],12
same,GI50,[2],80 nM
same,GI50,MCF7 [3],960 nM
COc1ccccc1N1CCN(C(=O)/C=C/c2ccc(O[C@H]3O[C@@H]4O[C@@]5(C)CC[C@H]6[C@H](C)CC[C@@H]([C@H]3C)[C@@]46OO5)cc2)CC1,RatioGI50,NCI/ADR-RES [1],4.52
same,GI50,[2],31 nM
same,GI50,MCF7 [3],140 nM
C[C@H]1[C@@H](Oc2ccc(/C=C/C(=O)N3CCN(c4cccc(C(F)(F)F)c4)CC3)cc2)O[C@@H]2O[C@@]3(C)CC[C@H]4[C@H](C)CC[C@@H]1[C@@]24OO3,Activity,MCF7 [4],Dose-dependent effect
same,Activity,NCI/ADR-RES [5],inactive
same,Activity,[6],71.5%
same,inhibition,MCF7 [7],Active
same,Papp B→A at 1.5 h,[8],< 0.93 ×10⁻⁶ cm/s
same,RatioGI50,NCI/ADR-RES [1],15.24
same,Activity,MCF7 [9],inactive
same,GI50,[2],21 nM
same,Activity,[10],65.2%
same,GI50,MCF7 [3],320 nM
same,Activity,MCF7 [11],Active
same,inhibition,MCF7 [12],Active
same,Activity,[13],2.4%
same,inhibition,[14],Active
same,Papp A→B at 1.5 h,[15],< 1.82 ×10⁻⁶ cm/s
same,Activity,MCF7 [16],70%
same,Activity,MCF7 [17],83.4%
same,inhibition,[18],Active
same,Activity,MCF7 [19],82.3%
same,Activity,[20],62.6%
same,Papp B→A at 1.5 h,MDR1 (ABCB1) [21],< 1 ×10⁻⁶ cm/s
same,Activity,NCI/ADR-RES [22],inactive
same,Papp A→B at 1.5 h,MDR1 (ABCB1) [23],< 1.83 ×10⁻⁶ cm/s
same,Activity,[24],8.7%
same,Activity,[25],70.2%
same,Activity,MCF7 [26],73.8%
COCCc1ccc(OCC(O)CNC(C)C)cc1 (stereo unspecified) [METOPROLOL],efflux ratio,[27],0.76
same,Papp B→A at 1.5 h,[8],18.5 ×10⁻⁶ cm/s
same,Papp A→B at 1.5 h,[15],24.3 ×10⁻⁶ cm/s
same,efflux ratio,MDR1 (ABCB1) [28],1.07
same,Papp B→A at 1.5 h,MDR1 (ABCB1) [21],23.7 ×10⁻⁶ cm/s
same,Papp A→B at 1.5 h,MDR1 (ABCB1) [23],22.2 ×10⁻⁶ cm/s
C[C@H]1[C@@H](Oc2ccc(/C=C/C(=O)N3CCN(c4ccccn4)CC3)cc2)O[C@@H]2O[C@@]3(C)CC[C@H]4[C@H](C)CC[C@@H]1[C@@]24OO3,RatioGI50,NCI/ADR-RES [1],2.64
same,GI50,[2],110 nM
same,GI50,MCF7 [3],290 nM
COc1ccccc1N1CCN(Cc2ccc(O[C@H]3O[C@@H]4O[C@@]5(C)CC[C@H]6[C@H](C)CC[C@@H]([C@H]3C)[C@@]46OO5)cc2)CC1,RatioGI50,NCI/ADR-RES [1],3.87
same,GI50,[2],150 nM
same,GI50,MCF7 [3],580 nM
C[C@H]1[C@@H](Oc2ccc(CN3CCN(c4ccccc4)CC3)cc2)O[C@@H]2O[C@@]3(C)CC[C@H]4[C@H](C)CC[C@@H]1[C@@]24OO3,RatioGI50,NCI/ADR-RES [1],11.43
same,GI50,[2],21 nM
same,GI50,MCF7 [3],240 nM
C[C@H]1[C@@H](Oc2ccc(CC(=O)N3CCN(c4cccc(C(F)(F)F)c4)CC3)cc2)O[C@@H]2O[C@@]3(C)CC[C@H]4[C@H](C)CC[C@@H]1[C@@]24OO3,RatioGI50,NCI/ADR-RES [1],6.34
same,GI50,[2],41 nM
same,GI50,MCF7 [3],260 nM
